Assays:
[1] = target: T1, Inhibitor of nuclear factor kappa-B kinase subunit beta (Homo sapiens, UniProt O14920); assay: Inhibition of human recombinant IKK2
T1 sequence (O14920 whole entry): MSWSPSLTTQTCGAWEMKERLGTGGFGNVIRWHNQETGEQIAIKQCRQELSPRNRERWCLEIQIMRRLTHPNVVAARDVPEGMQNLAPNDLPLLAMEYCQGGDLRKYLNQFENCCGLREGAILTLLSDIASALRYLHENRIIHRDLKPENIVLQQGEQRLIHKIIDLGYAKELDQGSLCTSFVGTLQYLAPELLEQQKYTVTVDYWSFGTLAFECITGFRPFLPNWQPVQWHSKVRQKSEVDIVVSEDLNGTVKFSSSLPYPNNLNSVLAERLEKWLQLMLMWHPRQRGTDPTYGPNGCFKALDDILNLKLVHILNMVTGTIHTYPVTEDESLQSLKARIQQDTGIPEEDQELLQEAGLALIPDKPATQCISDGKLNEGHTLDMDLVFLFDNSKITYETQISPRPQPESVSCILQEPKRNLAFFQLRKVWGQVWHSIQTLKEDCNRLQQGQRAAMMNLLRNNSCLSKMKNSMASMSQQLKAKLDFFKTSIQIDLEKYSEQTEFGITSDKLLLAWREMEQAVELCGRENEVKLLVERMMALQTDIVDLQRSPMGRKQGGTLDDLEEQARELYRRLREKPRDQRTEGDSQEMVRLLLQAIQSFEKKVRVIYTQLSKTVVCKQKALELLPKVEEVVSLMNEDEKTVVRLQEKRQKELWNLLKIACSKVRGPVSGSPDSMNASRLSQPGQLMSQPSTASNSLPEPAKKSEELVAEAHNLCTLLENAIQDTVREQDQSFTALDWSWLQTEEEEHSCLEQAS

PBMC = assay: Inhibition of LPS-stimulated TNFalpha release in human PBMC; assay type: functional, cell-based
Procedure, shortened: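 PBMC were Ficoll-isolated from heparinized blood of healthy donors and plated at 2.5 × 10⁵ cells/well in RPMI 1640 with 5% FBS and penicillin–streptomycin. Cells were preincubated with compound for 1 h, then stimulated with LPS (20 ng/ml) for 16 h. Supernatant TNFα was measured by ELISA, and IC50 is the mean of ≥3 experiments.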

[2] = target: T2, Inhibitor of nuclear factor kappa-B kinase subunit beta (Homo sapiens) (UniProt O14920); assay: Binding affinity to human recombinant IKK2 assessed as half life
T2 sequence (whole entry): T1 sequence (O14920 whole entry)

[3] = target: T2, Inhibitor of nuclear factor kappa-B kinase subunit beta (Homo sapiens); assay: Binding affinity to human IKK2 in PBMC assessed as half life by cell-based assay
Procedure, shortened: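 Cryopreserved PBMC were thawed and plated, then exposed to compound for 1 h. Compound was removed by four spin-and-aspirate washes, and an unwashed plate served as control. Loss of inhibition after washout gave the cellular half-life.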

[4] = Half life in human liver microsomes
[5] = target: Voltage-gated inwardly rectifying potassium channel KCNH2 (Homo sapiens, UniProt Q12809); assay: Displacement of dofetilide from human ERG transfected in HEK293 cells by fluorescence polarization assay
Procedure, shortened: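 Competition binding used membranes from HEK-293 cells transfected with hERG. Test compound competed with Cy3B-tagged N-desmethyl dofetilide for channel binding, with fluorescence polarization read-out. Values are given as % of effect.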

Sequence of Voltage-gated inwardly rectifying potassium channel KCNH2 (Q12809 whole entry): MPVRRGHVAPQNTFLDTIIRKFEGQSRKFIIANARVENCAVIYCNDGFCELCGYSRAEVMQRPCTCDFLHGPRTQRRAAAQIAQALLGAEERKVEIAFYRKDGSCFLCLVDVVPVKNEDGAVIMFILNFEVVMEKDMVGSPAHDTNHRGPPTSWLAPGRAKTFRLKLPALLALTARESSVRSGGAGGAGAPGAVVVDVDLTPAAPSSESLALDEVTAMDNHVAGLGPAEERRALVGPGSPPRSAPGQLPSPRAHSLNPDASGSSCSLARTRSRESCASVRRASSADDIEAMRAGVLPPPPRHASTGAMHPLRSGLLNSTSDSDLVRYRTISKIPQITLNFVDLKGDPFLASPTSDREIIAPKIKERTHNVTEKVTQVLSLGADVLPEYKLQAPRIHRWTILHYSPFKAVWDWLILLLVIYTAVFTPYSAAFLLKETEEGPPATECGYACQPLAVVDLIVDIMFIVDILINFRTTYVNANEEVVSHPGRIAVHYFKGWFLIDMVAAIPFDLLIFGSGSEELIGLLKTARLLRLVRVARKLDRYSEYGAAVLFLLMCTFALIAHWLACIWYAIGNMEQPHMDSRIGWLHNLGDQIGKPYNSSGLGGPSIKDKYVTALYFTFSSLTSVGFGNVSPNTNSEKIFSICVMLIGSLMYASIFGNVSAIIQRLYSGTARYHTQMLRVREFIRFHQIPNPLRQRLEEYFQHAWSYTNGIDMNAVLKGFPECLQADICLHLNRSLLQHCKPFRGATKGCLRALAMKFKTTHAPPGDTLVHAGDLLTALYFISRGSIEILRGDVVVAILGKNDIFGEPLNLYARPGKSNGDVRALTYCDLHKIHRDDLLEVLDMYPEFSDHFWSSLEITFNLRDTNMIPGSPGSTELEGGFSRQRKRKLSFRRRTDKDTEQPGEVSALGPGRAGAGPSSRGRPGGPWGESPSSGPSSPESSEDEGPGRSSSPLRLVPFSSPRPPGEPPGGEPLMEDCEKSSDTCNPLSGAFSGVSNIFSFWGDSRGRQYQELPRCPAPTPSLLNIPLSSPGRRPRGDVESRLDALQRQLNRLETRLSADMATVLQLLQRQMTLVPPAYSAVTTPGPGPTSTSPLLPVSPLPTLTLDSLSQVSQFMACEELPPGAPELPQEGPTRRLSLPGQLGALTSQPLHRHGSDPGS

## Cc1c(CN2CCN(c3cc(C(=O)Nc4ccc5c(c4)-c4c(c(C(N)=O)nn4-c4ccc(F)cc4)CC5)c(Cl)cn3)CC2)cnn1C
[1]
  IC50: 2.8 nM
PBMC
  IC50: 67 nM
[2]
  T1/2: 8 h

## COCCOCCCn1cc(CN2CCN(c3cc(C(=O)Nc4ccc5c(c4)-c4c(c(C(N)=O)nn4-c4ccc(F)cc4)CC5)c(Cl)cn3)CC2)cn1
[3]
  T1/2: < 4 h
[1]
  IC50: 6.6 nM
[4]; liver microsomes
  half-life: 0.05 h
PBMC
  IC50: 21 nM
[5]
  inhibition (INH): 69%
[2]
  T1/2: 4 h

## NC(=O)c1nn(-c2ccc(F)cc2)c2c1CCc1ccc(NC(=O)c3cc(N4CCN(Cc5cnn(CCCO)c5)CC4)ncc3Cl)cc1-2
[3]
  T1/2: > 4 h
[1]
  IC50: 2.2 nM
[4]; microsomes
  half-life: 0.15 h
PBMC
  IC50: 15 nM
[5]
  inhibition (INH): 49%
[2]
  T1/2: 5 h

## COCCOC(=O)Cn1cc(CN2CCN(c3cc(C(=O)Nc4ccc5c(c4)-c4c(c(C(N)=O)nn4-c4ccc(F)cc4)CC5)c(Cl)cn3)CC2)cn1
[3]
  T1/2: > 4 h
[1]
  IC50: 1.3 nM
PBMC
  IC50: 9 nM
[5]
  inhibition (INH): 66%
[2]
  T1/2: 4 h

## COCCNC(=O)Cn1cc(CN2CCN(c3cc(C(=O)Nc4ccc5c(c4)-c4c(c(C(N)=O)nn4-c4ccc(F)cc4)CC5)c(Cl)cn3)CC2)cn1
[3]
  T1/2: > 4 h
[1]
  IC50: 1.3 nM
[4]; liver microsomes
  half-life: 0.05 h
PBMC
  IC50: 10 nM
[5]
  inhibition (INH): 58%
[2]
  T1/2: 6 h

## NC(=O)c1nn(-c2ccc(F)cc2)c2c1CCc1ccc(NC(=O)c3cc(N4CCN(Cc5cnn(CC(=O)O)c5)CC4)ncc3Cl)cc1-2
[1]
  IC50: 0.5 nM
[4]; liver microsomes
  half-life: 2 h
PBMC
  IC50: 221 nM
[5]
  inhibition (INH): 29%

## CN1CCN(c2cc(C(=O)Nc3ccc4c(c3)-c3c(c(C(N)=O)nn3-c3ccc(F)c(F)c3)CC4)c(Cl)cn2)CC1
[1]
  IC50: 10 nM
PBMC
  IC50: 65 nM

## CN1CCN(c2cc(C(=O)Nc3ccc4c(c3)-c3c(c(C(N)=O)nn3-c3ccc(O)cc3)CC4)c(Cl)cn2)CC1
[1]
  IC50: 3.5 nM
PBMC
  IC50: 75 nM
[2]
  T1/2: 1 h

## CN1CCN(c2cc(C(=O)Nc3ccc4c(c3)-c3c(c(C(N)=O)nn3-c3ccc(F)cc3)CC4)c(Cl)cn2)CC1
[1]
  IC50: 1.6 nM
PBMC
  IC50: 39 nM
[2]
  T1/2: 3 h

## COCCN1CCN(c2cc(C(=O)Nc3ccc4c(c3)-c3c(c(C(N)=O)nn3-c3ccc(F)cc3)CC4)c(Cl)cn2)CC1
[1]
  IC50: 1.9 nM
PBMC
  IC50: 8 nM
[2]
  T1/2: 0.6 h

## CN1CCN(c2cc(C(=O)Nc3ccc4c(c3)-c3c(c(C(N)=O)nn3-c3cccc(F)c3)CC4)c(Cl)cn2)CC1
[1]
  IC50: 4.8 nM
PBMC
  IC50: 14 nM
[2]
  T1/2: 2 h

## NC(=O)c1nn(-c2ccc(F)cc2)c2c1CCc1ccc(NC(=O)c3cc(N4CCN(Cc5cn[nH]c5)CC4)ncc3Cl)cc1-2
[1]
  IC50: 1.9 nM
[4]; microsomes
  half-life: 0.133 h
PBMC
  IC50: 16 nM
[5]
  inhibition (INH): 78%
[2]
  T1/2: 3 h

## CN1CCN(c2cc(C(=O)Nc3ccc4c(c3)-c3c(c(C(N)=O)nn3-c3ccc(O)c(Cl)c3)CC4)c(Cl)cn2)CC1
[1]
  IC50: 2.8 nM
PBMC
  IC50: 46 nM
[2]
  T1/2: 1 h

## CCn1cc(CN2CCN(c3cc(C(=O)Nc4ccc5c(c4)-c4c(c(C(N)=O)nn4-c4ccc(F)cc4)CC5)c(Cl)cn3)CC2)cn1
[1]
  IC50: 4.2 nM
PBMC
  IC50: 102 nM
[2]
  T1/2: > 8 h

## Cc1nn(C)cc1CN1CCN(c2cc(C(=O)Nc3ccc4c(c3)-c3c(c(C(N)=O)nn3-c3ccc(F)cc3)CC4)c(Cl)cn2)CC1
[1]
  IC50: 4.3 nM
PBMC
  IC50: 118 nM
[2]
  T1/2: 8 h

## Cn1cc(CN2CCN(c3cc(C(=O)Nc4ccc5c(c4)-c4c(c(C(N)=O)nn4-c4ccc(F)cc4)CC5)c(Cl)cn3)CC2C(=O)O)cn1 (centres undefined)
[1]
  IC50: 3.9 nM
PBMC
  IC50: 432 nM
[2]
  T1/2: 0.3 h

## Cn1cc(CN2CCN(c3cc(C(=O)Nc4ccc5c(c4)-c4c(c(C(N)=O)nn4-c4cccc(F)c4)CC5)c(Cl)cn3)CC2)cn1
[4]; microsomes
  half-life: 0.233 h
PBMC
  IC50: 14 nM
[5]
  inhibition (INH): 83%
[2]
  T1/2: 3 h

## Cn1cc(CN2CCN(c3cc(C(=O)Nc4ccc5c(c4)-c4c(c(C(N)=O)nn4-c4ccc(F)cc4)CC5)c(Cl)cn3)CC2)cn1
[1]
  IC50: 3 nM
[4]; liver microsomes
  half-life: 0.283 h
PBMC
  IC50: 11 nM
[5]
  inhibition (INH): 91%
[2]
  T1/2: 4 h

## Cn1cc(CN2CCN(c3cc(C(=O)Nc4ccc5c(c4)-c4c(c(C(N)=O)nn4-c4ccc(F)cc4)CC5)c(Cl)cn3)C(C(=O)O)C2)cn1 (centres undefined)
[1]
  IC50: 0.5 nM
PBMC
  IC50: 529 nM
[2]
  T1/2: 4.2 h

## COc1ccc(-n2nc(C(N)=O)c3c2-c2cc(NC(=O)c4cc(N5CCN(C)CC5)ncc4Cl)ccc2CC3)cc1
[1]
  IC50: 6.1 nM
PBMC
  IC50: 33 nM

## CN1CCN(c2cc(C(=O)Nc3ccc4c(c3)-c3c(c(C(N)=O)nn3-c3cccc(O)c3)CC4)c(Cl)cn2)CC1
[1]
  IC50: 1.2 nM
PBMC
  IC50: 89 nM
[2]
  T1/2: 1 h

## C[C@H]1CN(c2cc(C(=O)Nc3ccc4c(c3)-c3c(c(C(N)=O)nn3-c3ccc(F)cc3)CC4)c(Cl)cn2)CCN1Cc1cnn(C)c1
[1]
  IC50: 3.5 nM
PBMC
  IC50: 9 nM
[2]
  T1/2: 6 h

## CC(C)NC(=O)Cn1cc(CN2CCN(c3cc(C(=O)Nc4ccc5c(c4)-c4c(c(C(N)=O)nn4-c4ccc(F)cc4)CC5)c(Cl)cn3)CC2)cn1
[1]
  IC50: 2 nM
PBMC
  IC50: 36 nM
[5]
  inhibition (INH): 94%
[2]
  T1/2: 5 h

## NC(=O)c1nn(-c2ccc(F)cc2)c2c1CCc1ccc(NC(=O)c3cc(N4CCC(O)CC4)ncc3Cl)cc1-2
[1]
  IC50: 0.6 nM
PBMC
  IC50: 15 nM
[2]
  T1/2: 0.1 h

## NC(=O)c1nn(-c2ccc(F)cc2)c2c1CCc1ccc(NC(=O)c3cc(N4CCN(Cc5cnn(CC(=O)N(CCO)CCO)c5)CC4)ncc3Cl)cc1-2
[3]
  T1/2: > 4 h
[1]
  IC50: 10.2 nM
PBMC
  IC50: 474 nM
[5]
  inhibition (INH): -1%
[2]
  T1/2: 4 h

## COC(=O)Cn1cc(CN2CCN(c3cc(C(=O)Nc4ccc5c(c4)-c4c(c(C(N)=O)nn4-c4ccc(F)cc4)CC5)c(Cl)cn3)CC2)cn1
[1]
  IC50: 1.1 nM
PBMC
  IC50: 54 nM
[5]
  inhibition (INH): 24%
[2]
  T1/2: 6 h

## CN(C)CCCNC(=O)Cn1cc(CN2CCN(c3cc(C(=O)Nc4ccc5c(c4)-c4c(c(C(N)=O)nn4-c4ccc(F)cc4)CC5)c(Cl)cn3)CC2)cn1
[1]
  IC50: 3.3 nM
[4]; microsomes
  half-life: 0.6 h
PBMC
  IC50: 26 nM
[5]
  inhibition (INH): 34%
[2]
  T1/2: 6 h

## Cc1ccc(-n2nc(C(N)=O)c3c2-c2cc(NC(=O)c4cc(N5CCN(C)CC5)ncc4Cl)ccc2CC3)cc1
[1]
  IC50: 14 nM
PBMC
  IC50: 38 nM

## COCCNc1cc(C(=O)Nc2ccc3c(c2)-c2c(c(C(N)=O)nn2-c2ccc(F)cc2)CC3)c(Cl)cn1
[1]
  IC50: 0.6 nM
PBMC
  IC50: 134 nM
[2]
  T1/2: 0.1 h

## CN1CCN(c2cc(C(=O)Nc3ccc4c(c3)-c3c(c(C(N)=O)nn3-c3ccc(Cl)c(O)c3)CC4)c(Cl)cn2)CC1
[1]
  IC50: 2.2 nM
[2]
  T1/2: 1 h

From ChEMBL document CHEMBL1667819, “Aminopyridinecarboxamide-based inhaled IKK-2 inhibitors for asthma and COPD: Structure-activity relationship” (Bioorg Med Chem, 2011)
